This note sets out measurements from ChEMBL document CHEMBL4665722, “Discovery of a novel selective water-soluble SMAD3 inhibitor as an antitumor agent” (Bioorg Med Chem Lett, 2020).

For data set [1], the target named is Mothers against decapentaplegic homolog 2 (Homo sapiens) (UniProt Q15796). As to the kind of experiment: Inhibition of TGF-beta induced SMAD2 phosphorylation in human A549 cells at 5 to 10 uM pretreated with compound for 2 hrs followed by TGF-beta stimulation by Western blot analysis. It counts as cell-based. The conditions noted are these: dose microM 5-10, time 2.0 hrs. Put shortly: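 A549 cells pre-treated 2 h at 5 and 10 μM, then stimulated with 1 ng/mL TGF-β for 30 min. Lysates probed by western blot for phospho-SMAD2, SMAD2, phospho-SMAD3 and SMAD3. GAPDH served as loading control.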
(In general: In western blotting, separated proteins are transferred to a membrane and probed.)

Data set [2] can be described thus: Solubility of the compound in water. It counts as physicochemical. The essentials: (§1)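 Solubility of free base or HCl salt measured in pure water and in phosphate buffer pH 7.4 at room temperature, quantified by HPLC.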
The target in data set [3] is Mothers against decapentaplegic homolog 3 (Homo sapiens) (UniProt P84022). The conditions noted are these: NIH3T3.
The next data set concerns A549. In words: Cytotoxicity against human A549 cells assessed as inhibition of cell growth by MTT assay. The conditions noted are these: read-out: TD50 (the source's name). It counts as functional. The essentials: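 A549 cell growth measured by MTT assay. Value is the concentration giving 50% growth inhibition relative to controls, mean of three experiments.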
On the technique in general: Tetrazolium assays rely on reduction of a dye to a coloured formazan, in cell work by metabolically active cells.

Data set [4] is described as follows: Solubility of the compound in PBS buffer at pH 7.4. It counts as physicochemical. Put shortly:
as §1

For data set [5], the system named is Lewis lung carcinoma. In words: Antitumor activity against mouse Lewis lung carcinoma cells allografted in ip dosed C57BL/6 mouse assessed as reduction in tumor volume administered for 20 consecutive days. The conditions noted are these: dose microg/g 1.25-5, time 20.0 day.
A further data set deals with Mus musculus. In words: Induction of NK-mediated antitumor immunity in ip dosed C57BL/6 mouse allografted with mouse Lewis lung carcinoma cells assessed as increase in NK cell infiltration in tumor by immunofluorescent staining based assay. Particulars: dose microg/g 1.25-5.
Data set [6] relates to Lewis lung carcinoma. As to the kind of experiment: Antitumor activity against mouse Lewis lung carcinoma cells allografted in ip dosed C57BL/6 mouse assessed as reduction in tumor weight administered for 20 consecutive days. Particulars: dose microg/g 1.25-5, time 20.0 day.

Each structure is given as a SMILES string. In brackets after ≈: the same amount, converted by molar mass. Activity calls are given as the source filed them. The rule behind the calls is not given here.

Chain of Mothers against decapentaplegic homolog 2 (Homo sapiens) (Q15796 whole entry): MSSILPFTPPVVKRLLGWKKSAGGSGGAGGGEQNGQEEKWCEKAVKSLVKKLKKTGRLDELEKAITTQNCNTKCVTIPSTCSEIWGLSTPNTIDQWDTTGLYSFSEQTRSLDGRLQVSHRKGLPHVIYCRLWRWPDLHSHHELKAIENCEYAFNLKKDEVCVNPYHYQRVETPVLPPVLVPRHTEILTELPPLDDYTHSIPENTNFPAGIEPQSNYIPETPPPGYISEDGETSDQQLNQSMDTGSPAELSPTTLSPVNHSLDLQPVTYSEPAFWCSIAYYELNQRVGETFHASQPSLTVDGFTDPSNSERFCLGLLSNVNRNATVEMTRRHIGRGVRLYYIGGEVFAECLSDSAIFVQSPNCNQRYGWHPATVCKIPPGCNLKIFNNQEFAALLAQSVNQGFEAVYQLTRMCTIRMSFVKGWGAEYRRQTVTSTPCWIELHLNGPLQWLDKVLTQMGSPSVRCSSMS
Chain of Mothers against decapentaplegic homolog 3 (Homo sapiens) (P84022 2-425 limits assumed): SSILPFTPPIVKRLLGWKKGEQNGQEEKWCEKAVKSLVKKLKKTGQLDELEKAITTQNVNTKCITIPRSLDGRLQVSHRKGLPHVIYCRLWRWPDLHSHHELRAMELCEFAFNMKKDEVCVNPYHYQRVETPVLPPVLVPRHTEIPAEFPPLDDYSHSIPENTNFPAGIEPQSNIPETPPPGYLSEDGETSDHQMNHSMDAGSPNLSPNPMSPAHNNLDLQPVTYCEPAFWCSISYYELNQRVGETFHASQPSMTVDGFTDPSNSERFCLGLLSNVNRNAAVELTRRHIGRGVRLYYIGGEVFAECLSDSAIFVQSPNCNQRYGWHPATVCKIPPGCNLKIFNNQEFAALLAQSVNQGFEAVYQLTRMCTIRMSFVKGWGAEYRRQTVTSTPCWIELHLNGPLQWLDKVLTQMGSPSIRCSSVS

Take `COc1ccc(CN2CC/C(=C\c3c(-c4ccccc4)n(C)c4ncccc34)C2=O)cc1OC`: the inhibition entry in data set [1] is “inactive”.

As to `COc1cc2c(cc1OC)CN(C(=O)/C=C/c1c(-c3ccccc3)n(C)c3ncccc13)CC2.Cl`, the solubility is 141 µg/mL in data set [2] and 6 µg/mL in data set [4]. In data set [3], this compound displayed an ED50 of 4.53 µM. Moreover, the CC50 with A549 turned out to be 18.7 µM.

With `Cc1nc(C)c(CN2CC/C(=C\c3c(-c4ccccc4)n(C)c4ncccc34)C2=O)nc1C.Cl`, the solubility in data set [2] (water) is more than 94000 µg/mL.

As to `Cc1nc(C)c(CN2CC/C(=C\c3c(-c4ccccc4)n(C)c4ncccc34)C2=O)nc1C` [listing 1 of 2 here], the Activity entry in the data set on Lewis lung carcinoma [5], in the data set with Mus musculus and in the data set with Lewis lung carcinoma [6] was “Dose-dependent effect” throughout. For the same compound, the inhibition result in data set [1] is “inactive”.

Turning to `Cc1nc(C)c(CN2CC/C(=C\c3c(-c4ccccc4)n(C)c4ncccc34)C2=O)nc1C` [listing 2 of 2 here], the CC50 with A549 was determined as 22 µM. Also, in data set [4], the solubility was 14 µg/mL (≈ 32 µM).

Broadly, the solubility is the concentration that dissolves in the medium under given conditions. The low end stands for little dissolved substance, the high end for much dissolved substance.
